Results reported in ChEMBL document CHEMBL1687796, “Synthesis and spectrum of the neoglycoside ACHN-490” (2010).
In brackets after ≈: the same amount, converted by molar mass.

Experiments:
[1] = test system: Staphylococcus aureus; assay: Antibacterial activity against aminoglycoside-resistant Staphylococcus aureus expressing APH(2'') + AAC(6') by broth microdilution method; format: functional
Method in brief: (§1)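 MICs were measured by broth microdilution following CLSI guidance. The strains formed a 25-strain screening panel with diverse aminoglycoside resistance mechanisms. The panel included Gram-negative and S. aureus strains carrying key aminoglycoside-modifying enzymes, strains with altered permeability or efflux, and an armA ribosomal methyltransferase strain.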

[2] = test system: Acinetobacter; assay: Antibacterial activity against aminoglycoside-resistant Acinetobacter spp. expressing APH(3')-6 by broth microdilution method; format: functional
Method in brief: (§2)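 Clinical aminoglycoside-resistant isolates were each carrying a single aminoglycoside-modifying enzyme. […] MICs were determined by CLSI broth microdilution.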

[3] = test system: Acinetobacter baumannii; assay: Antibacterial activity against aminoglycoside-susceptible Acinetobacter baumannii by broth microdilution method; format: functional
[4] = test system: Acinetobacter baumannii; assay: Antibacterial activity against Acinetobacter baumannii ATCC 19606 by broth microdilution method; format: functional; conditions: ATCC 19606 = CIP 70.34 = JCM 6841; method in brief: as §1
[5] = test system: Acinetobacter calcoaceticus; assay: Antibacterial activity against aminoglycoside-resistant Acinetobacter calcoaceticus expressing AAC(6')-1 by broth microdilution method; format: functional; method in brief: as §2
[6] = test system: Pseudomonas aeruginosa; assay: Antibacterial activity against Pseudomonas aeruginosa ATCC 27853 by broth microdilution method; format: functional
[7] = test system: Pseudomonas aeruginosa; assay: Antibacterial activity against wild type Pseudomonas aeruginosa expressing efflux pump by broth microdilution method; format: functional
Method in brief: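 MIC was determined by CLSI broth microdilution, read in μg/ml. The strain came from a 25-strain screening panel with diverse aminoglycoside resistance mechanisms. The panel included strains with changes in permeability or efflux, key aminoglycoside-modifying enzymes and an armA methyltransferase strain.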

[8] = test system: Pseudomonas aeruginosa; assay: Antibacterial activity against efflux pump deficient Pseudomonas aeruginosa by broth microdilution method; format: functional
[9] = test system: Pseudomonas aeruginosa; assay: Antibacterial activity against Pseudomonas aeruginosa expressing mexXY operon by broth microdilution method; format: functional; method in brief: as §1
[10] = test system: Pseudomonas aeruginosa; assay: Antibacterial activity against Pseudomonas aeruginosa expressing ANT(4')-2 by broth microdilution method; format: functional; method in brief: as §1
[11] = test system: Pseudomonas aeruginosa; assay: Antibacterial activity against Pseudomonas aeruginosa expressing AAC(3)-1 by broth microdilution method; format: functional
[12] = test system: Pseudomonas aeruginosa; assay: Antibacterial activity against Pseudomonas aeruginosa expressing AAC(6')-2 by broth microdilution method; format: functional
[13] = test system: Klebsiella pneumoniae; assay: Antibacterial activity against Klebsiella pneumoniae ATCC 10031 by broth microdilution method; format: functional; method in brief: as §1
[14] = test system: Escherichia coli; assay: Antibacterial activity against Escherichia coli ATCC 25922 by broth microdilution method; format: functional; method in brief: as §1
[15] = test system: Escherichia coli; assay: Antibacterial activity against aminoglycoside-resistant Escherichia coli expressing ANT(2'')-1 by broth microdilution method; format: functional; method in brief: as §2
[16] = test system: Escherichia coli; assay: Antibacterial activity against aminoglycoside-resistant Escherichia coli expressing armA methylase by broth microdilution method; format: functional; method in brief: as §1
[17] = test system: Serratia marcescens; assay: Antibacterial activity against aminoglycoside-resistant Serratia marcescens expressing ANT(2''), AAC(6') by broth microdilution method; format: functional; method in brief: as §1
[18] = test system: Staphylococcus aureus; assay: microbe, parasite or virus in culture
[19] = test system: Staphylococcus aureus; assay: microbe, parasite or virus in culture; conditions: ATCC 29213
[20] = test system: Staphylococcus aureus; assay: microbe, parasite or virus in culture; remark: listed apart in the source
[21] = test system: Escherichia coli; assay: Antibacterial activity against aminoglycoside-resistant Escherichia coli expressing AAC(3)-2 by broth microdilution method
[22] = test system: Escherichia coli; assay: Antibacterial activity against aminoglycoside-resistant Escherichia coli expressing AAC(6')-1 by broth microdilution method
[23] = test system: Escherichia coli; assay: Antibacterial activity against aminoglycoside-resistant Escherichia coli expressing APH(3')-1b by broth microdilution method
[24] = test system: Escherichia coli; assay: Antibacterial activity against aminoglycoside-resistant Escherichia coli expressing AAC(3)-IVa by broth microdilution method
[25] = test system: Providencia stuartii; assay: Antibacterial activity against aminoglycoside-resistant Providencia stuartii expressing AAC(2')-1 by broth microdilution method

What does the source list for `CN[C@@H]1[C@@H](O)[C@@H](O[C@@H]2[C@@H](O)[C@H](O[C@H]3OC(CN)=CC[C@H]3N)[C@@H](N)C[C@H]2N)OC[C@]1(C)O` [SISOMICIN]?
MIC [1]: > 64 µg/mL; MIC [2]: 0.5 µg/mL (≈ 1.12 µM); MIC [3]: 0.5 µg/mL (≈ 1.12 µM); MIC [4]: 8 µg/mL (≈ 17.9 µM); MIC [5]: 32 µg/mL (≈ 71.5 µM); MIC [6]: 0.5 µg/mL (≈ 1.12 µM); MIC [7]: 1 µg/mL (≈ 2.23 µM); MIC [8]: 0.125 µg/mL (≈ 0.279 µM); MIC [9]: 1 µg/mL (≈ 2.23 µM); MIC [10]: 1 µg/mL (≈ 2.23 µM); MIC [11]: 32 µg/mL (≈ 71.5 µM); MIC [12]: 32 µg/mL (≈ 71.5 µM); MIC [13]: 0.25 µg/mL (≈ 0.559 µM); MIC [14]: 0.5 µg/mL (≈ 1.12 µM); MIC [15]: 64 µg/mL (≈ 143 µM); MIC [16]: > 64 µg/mL; MIC [17]: 8 µg/mL (≈ 17.9 µM); MIC [18]: 0.25 µg/mL (≈ 0.559 µM); MIC [19]: 0.5 µg/mL (≈ 1.12 µM); MIC [20]: 1 µg/mL (≈ 2.23 µM); MIC [21]: > 64 µg/mL; MIC [22]: 32 µg/mL (≈ 71.5 µM); MIC [23]: 0.25 µg/mL (≈ 0.559 µM); MIC [24]: 32 µg/mL (≈ 71.5 µM); MIC [25]: 64 µg/mL (≈ 143 µM)
